The source of these data is ChEMBL document CHEMBL1142244, “Cytotoxic constituents from the fruiting branches of Callicarpa americana collected in southern Florida” (J Nat Prod, 2007).

≈ marks a conversion by molar mass, not a printed value.

Data set [1] relates to MCF7. The data set can be described thus: (§1) Cytotoxicity against human MCF7 cells. The format is cell-based. Conditions: mcf7; call rule not given here.
Data set [2] concerns Lu1. The data set can be described thus: (§2) Cytotoxicity against human Lu1 cells. The class given is cell-based. Particulars: lu1.
For a further data set, the system named is Col2. The data set can be described thus: (§3) Cytotoxicity against human Col2 cells. The format is cell-based. Particulars: col2.
Data set [3] deals with LNCaP. The data set can be described thus: (§4) Cytotoxicity against human LNCaP cells. The format is cell-based. Particulars: lncap.
For the next data set, the system named is TERT-RPE1. Nature of the data set: (§5) Cytotoxicity against human TERT-RPE1 cells. Conditions: tert-rpe1. The format is cell-based.
Another data set concerns HUVEC. Nature of the data set: (§6) Cytotoxicity against human HUVEC cells. The class given is cell-based. Particulars: huvec.
Data set [4] in a line: as §2. Conditions: Lu1 cells, read-out: ED50 (the source's name). The format is cell-based.
A short description of data set [5]: as §3. The format is cell-based. Conditions: Col2 cells, read-out: ED50 (the source's name).
The nature of data set [6]: as §4. The class given is cell-based. Conditions: LNCaP cells, read-out: ED50 (the source's name).
Data set [7] in a line: as §5. The format is cell-based. Particulars: TERT-RPE1 cells, read-out: ED50 (the source's name).
Data set [8] is described as follows: as §6. The class given is cell-based. Conditions: HUVEC cells, read-out: ED50 (the source's name).
The test system of data set [9] is LNCaP. The data set can be described thus: Cytotoxicity against human LNCaP cells xenografted in NCr nu/nu athymic mouse at 6.25 mg/kg, ip by hollow fiber assay. The format is organism-based. Conditions: in vivo. Set-up: dose 6.25 mg/kg, route intraperitoneal. A digest of the protocol:
(§7)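 Female-unspecified NCr nu/nu athymic mice, five to six weeks old. LNCaP, Lu1 and MCF-7 cells were sealed in semi-porous hollow fibres and implanted at intraperitoneal and subcutaneous sites, each mouse carrying all three lines at both sites. Compound was given i.p. at 6.25, 12.5, 25 or 50 mg/kg, with three mice per dose group.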
A general note: Xenograft models place foreign cells or tissue in a host animal.

The subject of data set [10] is LNCaP. The data set can be described thus: Cytotoxicity against human LNCaP cells xenografted in NCr nu/nu athymic mouse at 12.5 mg/kg, ip by hollow fiber assay. The class given is organism-based. More on the design: dose 12.5 mg/kg, route intraperitoneal. Conditions: in vivo. A digest of the protocol: as §7
In data set [11] the test system is LNCaP. Nature of the data set: Cytotoxicity against human LNCaP cells xenografted in NCr nu/nu athymic mouse at 25 mg/kg, ip by hollow fiber assay. The class given is organism-based. More on the design: dose 25 mg/kg, route intraperitoneal. Conditions: in vivo. A digest of the protocol:
as §7

The subject of data set [12] is LNCaP. Nature of the data set: Cytotoxicity against human LNCaP cells xenografted in NCr nu/nu athymic mouse at 50 mg/kg, ip by hollow fiber assay. The class given is organism-based. More on the design: dose 50 mg/kg, route intraperitoneal. Conditions: in vivo. A digest of the protocol:
as §7

Data set [13] concerns Lu1. The data set can be described thus: Cytotoxicity against human Lu1 cells xenografted in NCr nu/nu athymic mouse at 6.25 mg/kg, ip by hollow fiber assay. The class given is organism-based. More on the design: dose 6.25 mg/kg, route intraperitoneal. Particulars: in vivo. A digest of the protocol:
as §7

Data set [14] concerns Lu1. Nature of the data set: Cytotoxicity against human Lu1 cells xenografted in NCr nu/nu athymic mouse at 12.5 mg/kg, ip by hollow fiber assay. More on the design: dose 12.5 mg/kg, route intraperitoneal. The format is organism-based. Conditions: in vivo. A digest of the protocol:
as §7

For data set [15], the system named is Lu1. The data set can be described thus: Cytotoxicity against human Lu1 cells xenografted in NCr nu/nu athymic mouse at 25 mg/kg, ip by hollow fiber assay. Particulars: in vivo. Set-up: dose 25 mg/kg, route intraperitoneal. The class given is organism-based. A digest of the protocol: as §7
Data set [16] concerns Lu1. The data set can be described thus: Cytotoxicity against human Lu1 cells xenografted in NCr nu/nu athymic mouse at 50 mg/kg, ip by hollow fiber assay. The format is organism-based. Set-up: dose 50 mg/kg, route intraperitoneal. Particulars: in vivo. A digest of the protocol: as §7
In data set [17] the test system is MCF7. The data set can be described thus: Cytotoxicity against human MCF7 cells xenografted in NCr nu/nu athymic mouse at 6.25 mg/kg, ip by hollow fiber assay. The class given is organism-based. More on the design: dose 6.25 mg/kg, route intraperitoneal. Particulars: in vivo. A digest of the protocol: as §7
Data set [18] has as its system MCF7. Nature of the data set: Cytotoxicity against human MCF7 cells xenografted in NCr nu/nu athymic mouse at 12.5 mg/kg, ip by hollow fiber assay. The class given is organism-based. Set-up: dose 12.5 mg/kg, route intraperitoneal. Conditions: in vivo. A digest of the protocol: as §7
Data set [19] relates to MCF7. Nature of the data set: Cytotoxicity against human MCF7 cells xenografted in NCr nu/nu athymic mouse at 25 mg/kg, ip by hollow fiber assay. Set-up: dose 25 mg/kg, route intraperitoneal. The class given is organism-based. Conditions: in vivo. A digest of the protocol: as §7
Data set [20] relates to MCF7. Nature of the data set: Cytotoxicity against human MCF7 cells xenografted in NCr nu/nu athymic mouse at 50 mg/kg, ip by hollow fiber assay. The class given is organism-based. Set-up: dose 50 mg/kg, route intraperitoneal. Conditions: in vivo. A digest of the protocol: as §7
A short description of data set [21]: as §1. The format is cell-based. Particulars: MCF7 cells, read-out: ED50 (the source's name).

Regarding `CC1=CCC[C@@H]2[C@@](C)(C[C@H](O)C3=CC(=O)OC3)[C@H](C)CC[C@@]12C`, the Activity result in the data set on MCF7 [1], with Lu1 [2], with Col2, with LNCaP [3], with TERT-RPE1 and with HUVEC was “Not Active” throughout.

`C=C1[C@@H](O)CC[C@@H]2[C@@](C)(C[C@H](O)C3=CC(=O)OC3)[C@H](C)CC[C@@]12C`: the Activity entry with MCF7 [1], with Lu1 [2], with Col2, with LNCaP [3], in the data set on TERT-RPE1 and in the data set with HUVEC was “Not Active” throughout.

On to `CC1=CCC[C@@H]2[C@@](C)(C[C@H](O)C3=CC(=O)O[C@H]3O)[C@H](C)CC[C@@]12C`, for which the CC50 in [4] was determined as 2.4 µg/mL (≈ 7.18 µM); in data set [5], 2.3 µg/mL (≈ 6.88 µM); in [6] it was 4.1 µg/mL (≈ 12.3 µM); in data set [7], 1.9 µg/mL (≈ 5.68 µM); in data set [8], 1.8 µg/mL (≈ 5.38 µM). In addition, the Activity result in the data set with LNCaP [9], in the data set with LNCaP [10], with LNCaP [11], in the data set with LNCaP [12], in the data set on Lu1 [13] and in the data set with Lu1 [14] was “Not Active” in each case. Further, the Activity entry in the data set on Lu1 [15], in the data set on Lu1 [16], with MCF7 [17], with MCF7 [18], in the data set on MCF7 [19] and in the data set with MCF7 [20] was “Not Active” each time.

On to `CC1=CCC[C@@H]2[C@@](C)(/C=C/C3=CC(=O)O[C@H]3O)[C@H](C)CC[C@@]12C`, for which the CC50 in [21] turned out to be 2.7 µg/mL (≈ 8.53 µM); in data set [4], 2.6 µg/mL (≈ 8.22 µM); in [6] it was 2.5 µg/mL (≈ 7.9 µM); in [8], 1.2 µg/mL (≈ 3.79 µM).

`CC1=C(C=O)C[C@@H]2[C@@](C)(CCC3=CC(=O)OC3O)[C@H](C)CC[C@@]12C` (some centres not stated): the CC50 in data set [21] was 3.9 µg/mL (≈ 11.7 µM); in data set [4], 8.7 µg/mL (≈ 26.2 µM); in data set [5], 9 µg/mL (≈ 27.1 µM); in data set [6] it was 4.5 µg/mL (≈ 13.5 µM); in data set [7] it was 1.9 µg/mL (≈ 5.72 µM); in [8], 9.8 µg/mL (≈ 29.5 µM).

For the compound `COc1ccc(-c2cc(=O)c3c(O)cc(OC)cc3o2)cc1`, the Activity result in the data set on MCF7 [1], in the data set on Lu1 [2], with Col2, with LNCaP [3], in the data set on TERT-RPE1 and with HUVEC was “Not Active” throughout.

For the compound `C=C1[C@@H](O)CC[C@@H]2[C@@](C)(CCC3=CC(=O)O[C@H]3O)[C@H](C)CC[C@@]12C`, the Activity result in the data set with MCF7 [1], in the data set on Lu1 [2], in the data set with Col2, in the data set with LNCaP [3], with TERT-RPE1 and with HUVEC was “Not Active” in each case.

As to `CO[C@@H]1OC(=O)C=C1[C@@H](O)C[C@@]1(C)[C@H](C)CC[C@@]2(C)C(C)=CCC[C@H]12`, the Activity entry with MCF7 [1], with Lu1 [2], in the data set on Col2, in the data set on LNCaP [3], with TERT-RPE1 and with HUVEC was “Not Active” throughout.

In the case of `CC1=CCC[C@@H]2[C@@](C)(CCC3=CC(=O)O[C@H]3O)[C@H](C)CC[C@@]12C`, the CC50 in [21] worked out at 3.5 µg/mL (≈ 11 µM); in data set [4], 3.7 µg/mL (≈ 11.6 µM); in data set [6], 3.3 µg/mL (≈ 10.4 µM); in data set [8], 4.1 µg/mL (≈ 12.9 µM).

Regarding `CC1=CCC[C@@H]2[C@@](C)(C[C@H](O)C3=CCOC3=O)[C@H](C)CC[C@@]12C`, the CC50 in data set [21] was found to be 2.8 µg/mL (≈ 8.79 µM); in [4] it was 2.9 µg/mL (≈ 9.11 µM); in [6], 3.3 µg/mL (≈ 10.4 µM).

With `CC1(C)C(=O)CC[C@@]2(C)[C@H]1CC[C@@]13C[C@H](CC[C@@H]12)[C@@](O)(CO)C3` [CALLITERPENONE], the Activity entry in the data set with MCF7 [1], with Lu1 [2], in the data set on Col2, in the data set on LNCaP [3], with TERT-RPE1 and in the data set on HUVEC was “Not Active” each time.

Regarding `C[C@@H]1CC[C@]2(C(=O)O)CC[C@]3(C)C(=CC[C@@H]4[C@@]5(C)C[C@@H](O)[C@@H](O)C(C)(C)[C@@H]5CC[C@]43C)[C@@H]2[C@]1(C)O` [EUSCAPHIC ACID], the Activity result in the data set with MCF7 [1], in the data set on Lu1 [2], in the data set with Col2, in the data set with LNCaP [3], with TERT-RPE1 and with HUVEC was “Not Active” in each case.

For `COc1cc(O)c2c(=O)cc(-c3ccc(O)cc3)oc2c1` [GENKWANIN], the CC50 in data set [4] was > 20 µg/mL; in data set [5] it was > 20 µg/mL; in data set [6] it was > 20 µg/mL; in [7], 3.9 µg/mL (≈ 13.7 µM); in data set [8], > 20 µg/mL.

Take `COc1ccc(-c2cc(=O)c3c(O)c(OC)c(OC)cc3o2)cc1` [SALVIGENIN]: the Activity entry in the data set on MCF7 [1], with Lu1 [2], in the data set on Col2, in the data set on LNCaP [3], in the data set on TERT-RPE1 and in the data set with HUVEC was “Not Active” throughout.
